{"source": "ChEMBL document CHEMBL1275447", "about": "(Antimicrob Agents Chemother, 2008)", "key": {"[1]": {"experiment": "fT>MIC in human infected with Pseudomonas aeruginosa isolate 1052 at 500 mg administered as 4 hr infusion", "assay_type": "functional"}, "[2]": {"experiment": "fT>MIC in human infected with Pseudomonas aeruginosa isolate 944 at 500 mg administered as 4 hr infusion", "assay_type": "functional"}, "Pseudomonas aeruginosa [3]": {"tested_on": "Pseudomonas aeruginosa", "experiment": "Antibacterial activity against Pseudomonas aeruginosa isolate 1006 by microdilution method", "assay_type": "functional"}, "[4]": {"experiment": "Cmax in healthy human at 500 mg administered as as 4 hr infusion", "assay_type": "ADME, organism-based", "design": "dose 500 mg", "conditions": "in vivo, iv"}, "[5]": {"experiment": "Cmax in Pseudomonas aeruginosa ATCC 27853 infected neutropenic ICR mouse at 5.5, 2.25, 4.5, 4.5, 4.5, 4.5, 0.75, and 0.375 mg/kg given at 0, 0.5, 1.5, 2.5, 3.5, 4.5, 6, and 7.5 h over 24 h", "assay_type": "ADME, organism-based", "design": "dose 0.375 mg/kg", "conditions": "in vivo"}, "[6]": {"experiment": "fT>MIC in human infected with Pseudomonas aeruginosa isolate 1060 at 500 mg administered as 1 hr infusion", "assay_type": "functional"}, "[7]": {"experiment": "fT>MIC in neutropenic mouse infected with Pseudomonas aeruginosa isolate 1036 at 500 mg administered as 4 hr infusion", "assay_type": "functional", "method_in_brief": "(§1)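 Mouse fT>MIC was modelled with first-order one-compartment serum PK and 25.2% binding. Mice were neutropenic (cyclophosphamide) with uranyl nitrate renal impairment. Subcutaneous doses were 5.5, 2.25, 4.5, 4.5, 4.5, 4.5, 0.75, 0.375 mg/kg at 0, 0.5, 1.5, 2.5, 3.5, 4.5, 6, 7.5 h per 8-h interval over 24 h.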"}, "[8]": {"experiment": "fT>MIC in human infected with Pseudomonas aeruginosa isolate 1055 at 500 mg administered as 4 hr infusion", "assay_type": "functional"}, "[9]": {"experiment": "fT>MIC in human infected with Pseudomonas aeruginosa isolate 1050 at 500 mg administered as 4 hr infusion", "assay_type": "functional"}, "[10]": {"experiment": "AUC in Pseudomonas aeruginosa ATCC 27853 infected neutropenic ICR mouse at 500 mg administered as 4 hr infusion", "assay_type": "ADME, organism-based", "conditions": "plasma, iv"}, "[11]": {"experiment": "fT>MIC in neutropenic mouse infected with Pseudomonas aeruginosa isolate 927 at 500 mg administered as 4 hr infusion", "assay_type": "functional", "method_in_brief": "as §1"}, "[12]": {"experiment": "Half-life in Pseudomonas aeruginosa ATCC 27853 infected neutropenic ICR mouse at 10 mg/kg, sc administered as single dose 2 hrs postinfection", "assay_type": "ADME, organism-based", "design": "dose 10 mg/kg, route subcutaneous", "conditions": "in vivo", "method_in_brief": "(§2)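 Neutropenic mice (cyclophosphamide ip 150 and 100 mg/kg, 4 and 1 days before inoculation) with uranyl nitrate 5 mg/kg ip 3 days before, for renal impairment. Thigh infection with ATCC 27853 at 10⁶ CFU/ml, 0.1 ml per thigh. Single sc doses 2 h later. Intracardiac blood from 6–12 mice per time point, eight time points over 4 h. Serum assayed by HPLC (linear 0.5–40 μg/ml). One-compartment first-order fit.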"}, "Pseudomonas aeruginosa [13]": {"tested_on": "Pseudomonas aeruginosa", "experiment": "Antibacterial activity against Pseudomonas aeruginosa isolate 927 by microdilution method", "assay_type": "functional"}, "[14]": {"experiment": "fT>MIC in human infected with Pseudomonas aeruginosa isolate 988 at 500 mg administered as 1 hr infusion", "assay_type": "functional"}, "[15]": {"experiment": "Elimination rate constant in Pseudomonas aeruginosa ATCC 27853 infected neutropenic ICR mouse at 10 mg/kg, sc administered as single dose 2 hrs postinfection", "assay_type": "ADME, organism-based", "design": "dose 10 mg/kg, route subcutaneous", "conditions": "in vivo", "method_in_brief": "as §2"}, "[16]": {"experiment": "Cmax in Pseudomonas aeruginosa ATCC 27853 infected neutropenic ICR mouse at 10 mg/kg, sc administered as single dose 2 hrs postinfection by HPLC", "assay_type": "ADME, organism-based", "design": "dose 10 mg/kg, route subcutaneous", "conditions": "in vivo", "method_in_brief": "as §2"}, "[17]": {"experiment": "fT>MIC in neutropenic mouse infected with Pseudomonas aeruginosa isolate 1005 at 500 mg administered as 4 hr infusion", "assay_type": "functional"}, "[18]": {"experiment": "fT>MIC in human infected with Pseudomonas aeruginosa isolate 886 at 500 mg administered as 4 hr infusion", "assay_type": "functional"}, "[19]": {"experiment": "fT>MIC in neutropenic mouse infected with Pseudomonas aeruginosa isolate 886 at 500 mg administered as 4 hr infusion", "assay_type": "functional", "method_in_brief": "as §1"}, "[20]": {"experiment": "Elimination rate constant in Pseudomonas aeruginosa ATCC 27853 infected neutropenic ICR mouse at 150 mg/kg, sc administered as single dose 2 hrs postinfection", "assay_type": "ADME, organism-based", "design": "dose 150 mg/kg, route subcutaneous", "conditions": "in vivo", "method_in_brief": "as §2"}, "[21]": {"experiment": "fT>MIC in neutropenic mouse infected with Pseudomonas aeruginosa isolate 1052 at 500 mg administered as 1 hr infusion", "assay_type": "functional", "method_in_brief": "(§3)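 Free-drug time above MIC simulated from one-compartment mouse serum PK (25.2% protein binding). The mice were cyclophosphamide-neutropenic and uranyl nitrate-renally impaired. Regimen was subcutaneous 10, 15, 2.5, 1.25, 0.5, 0.25 mg/kg at 0, 0.5, 2.5, 4, 5.5, 7 h, repeated every 8 h over 24 h.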"}, "[22]": {"experiment": "Elimination rate constant in Pseudomonas aeruginosa ATCC 27853 infected neutropenic ICR mouse at 50 mg/kg, sc administered as single dose 2 hrs postinfection", "assay_type": "ADME, organism-based", "design": "dose 50 mg/kg, route subcutaneous", "conditions": "in vivo", "method_in_brief": "as §2"}, "Pseudomonas aeruginosa [23]": {"tested_on": "Pseudomonas aeruginosa", "experiment": "Antibacterial activity against Pseudomonas aeruginosa isolate 1062 by microdilution method", "assay_type": "functional"}, "[24]": {"experiment": "fT>MIC in human infected with Pseudomonas aeruginosa isolate 1060 at 500 mg administered as 4 hr infusion", "assay_type": "functional"}, "[25]": {"experiment": "fT>MIC in human infected with Pseudomonas aeruginosa isolate 968 at 500 mg administered as 1 hr infusion", "assay_type": "functional"}, "[26]": {"experiment": "fT>MIC in neutropenic mouse infected with Pseudomonas aeruginosa isolate 979 at 500 mg administered as 1 hr infusion", "assay_type": "functional", "method_in_brief": "as §3"}, "[27]": {"experiment": "Tmax in Pseudomonas aeruginosa ATCC 27853 infected neutropenic ICR mouse at 10 mg/kg, sc administered as single dose 2 hrs postinfection by HPLC", "assay_type": "ADME, organism-based", "design": "dose 10 mg/kg, route subcutaneous", "conditions": "in vivo", "method_in_brief": "as §2"}, "[28]": {"experiment": "fT>MIC in neutropenic mouse infected with Pseudomonas aeruginosa isolate 935 at 500 mg administered as 4 hr infusion", "assay_type": "functional", "method_in_brief": "as §1"}, "[29]": {"experiment": "fT>MIC in human infected with Pseudomonas aeruginosa isolate 931 at 500 mg administered as 1 hr infusion", "assay_type": "functional"}, "[30]": {"experiment": "fT>MIC in human infected with Pseudomonas aeruginosa isolate 1029 at 500 mg administered as 4 hr infusion", "assay_type": "functional"}, "[31]": {"experiment": "fT>MIC in human infected with Pseudomonas aeruginosa isolate 936 at 500 mg administered as 1 hr infusion", "assay_type": "functional"}, "Pseudomonas aeruginosa [32]": {"tested_on": "Pseudomonas aeruginosa", "experiment": "Antibacterial activity against Pseudomonas aeruginosa isolate at 8 to 16 ug/ml after 24 hrs", "assay_type": "functional, organism-based"}, "[33]": {"experiment": "AUC (0 to 24 hrs) in Pseudomonas aeruginosa ATCC 27853 infected neutropenic ICR mouse at 10 mg/kg, sc administered as single dose 2 hrs postinfection", "assay_type": "ADME, organism-based", "design": "time < 24 hr, dose 10 mg/kg, route subcutaneous", "conditions": "plasma", "method_in_brief": "as §2"}, "Pseudomonas aeruginosa [34]": {"tested_on": "Pseudomonas aeruginosa", "experiment": "Antibacterial activity against Pseudomonas aeruginosa isolate 944 by microdilution method", "assay_type": "functional", "method_in_brief": "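CLSI broth microdilution in cation-adjusted Mueller-Hinton broth (20–25 mg/liter Ca, 10–12.5 mg/liter Mg). Standard inoculum 10⁵ CFU/ml, incubated in ambient air. Clinical hospital isolates.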"}, "[35]": {"experiment": "Cmax in Pseudomonas aeruginosa ATCC 27853 infected neutropenic ICR mouse at 500 mg administered as 1 hr infusion", "assay_type": "ADME, organism-based", "design": "dose 500 mg", "conditions": "in vivo, iv"}, "Pseudomonas aeruginosa [36]": {"tested_on": "Pseudomonas aeruginosa", "experiment": "Antibacterial activity against Pseudomonas aeruginosa at 2 times MIC", "assay_type": "functional, organism-based", "method_in_brief": "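Time-kill in cation-adjusted Mueller-Hinton broth. Inoculum from overnight culture set to 0.5 McFarland, final 10⁶ CFU/ml, 37°C in ambient air for 24 h. 1×, 2× and 7× MIC plus drug-free controls. Samples taken at 0, 2, 4, 6, 12 and 24 h and plated on sheep blood agar. Detection limit 10² CFU/ml.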"}}, "note": "The source made the active and inactive calls. The calls are words filed in the database; no cut-off is given here.", "data": [{"smiles": "C[C@@H](O)[C@H]1C(=O)N2C(C(=O)O)=C(S[C@@H]3CN[C@H](CNS(N)(=O)=O)C3)[C@H](C)[C@H]12", "note": "[DORIPENEM]", "values": [{"measurement": "fT>MIC", "setting": "[1]", "result": 80, "unit": "%"}, {"measurement": "fT>MIC", "setting": "[2]", "result": 55, "unit": "%"}, {"measurement": "MIC", "setting": "Pseudomonas aeruginosa [3]", "result": 8, "unit": "µg/mL"}, {"measurement": "Cmax", "setting": "[4]", "result": 7790, "unit": "ng/mL"}, {"measurement": "Cmax", "setting": "[5]", "result": 7990, "unit": "ng/mL"}, {"measurement": "fT>MIC", "setting": "[6]", "result": 27.5, "unit": "%"}, {"measurement": "fT>MIC", "setting": "[7]", "result": 70, "unit": "%"}, {"measurement": "fT>MIC", "setting": "[8]", "result": 95, "unit": "%"}, {"measurement": "fT>MIC", "setting": "[9]", "result": 55, "unit": "%"}, {"measurement": "AUC at 4 h", "setting": "[10]", "result": 34400, "unit": "ng·h/mL"}, {"measurement": "fT>MIC", "setting": "[11]", "result": 0, "unit": "%"}, {"measurement": "half-life", "setting": "[12]", "result": 24.6, "unit": "min"}, {"measurement": "MIC", "setting": "Pseudomonas aeruginosa [13]", "result": 16, "unit": "µg/mL"}, {"measurement": "fT>MIC", "setting": "[14]", "result": 17.5, "unit": "%"}, {"measurement": "k el at 2 h", "setting": "[15]", "result": 0.000467, "unit": "s⁻¹"}, {"measurement": "Cmax", "setting": "[16]", "result": 16300, "unit": "ng/mL"}, {"measurement": "fT>MIC", "setting": "[17]", "result": 82.5, "unit": "%"}, {"measurement": "fT>MIC", "setting": "[18]", "result": 100, "unit": "%"}, {"measurement": "fT>MIC", "setting": "[19]", "result": 100, "unit": "%"}, {"measurement": "k el at 2 h", "setting": "[20]", "result": 0.000433, "unit": "s⁻¹"}, {"measurement": "fT>MIC", "setting": "[21]", "result": 55, "unit": "%"}, {"measurement": "k el at 2 h", "setting": "[22]", "result": 0.000567, "unit": "s⁻¹"}, {"measurement": "MIC", "setting": "Pseudomonas aeruginosa [23]", "result": 0.5, "unit": "µg/mL"}, {"measurement": "fT>MIC", "setting": "[24]", "result": 55, "unit": "%"}, {"measurement": "fT>MIC", "setting": "[25]", "result": 7.5, "unit": "%"}, {"measurement": "fT>MIC", "setting": "[26]", "result": 42.5, "unit": "%"}, {"measurement": "Tmax", "setting": "[27]", "result": 15, "unit": "min"}, {"measurement": "fT>MIC", "setting": "[28]", "result": 82.5, "unit": "%"}, {"measurement": "fT>MIC", "setting": "[29]", "result": 27.5, "unit": "%"}, {"measurement": "fT>MIC", "setting": "[30]", "result": 100, "unit": "%"}, {"measurement": "fT>MIC", "setting": "[31]", "result": 17.5, "unit": "%"}, {"measurement": "Activity", "setting": "Pseudomonas aeruginosa [32]", "result": "inactive"}, {"measurement": "AUC(0-t) at 24 h", "setting": "[33]", "result": 13500, "unit": "ng·h/mL"}, {"measurement": "MIC", "setting": "Pseudomonas aeruginosa [34]", "result": 4, "unit": "µg/mL"}, {"measurement": "Cmax", "setting": "[35]", "result": 28400, "unit": "ng/mL"}, {"measurement": "Activity", "setting": "Pseudomonas aeruginosa [36]", "result": "inactive"}]}]}
